For test [1], the target named is Tyrosine-protein kinase JAK2 (Homo sapiens, UniProt O60674). The test is described as follows: Inhibition of Jak2 by HTRF assay. The procedure, abridged:
(§1)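 Enzyme inhibition was run with ATP at its Km for each kinase. Values are averages of at least two determinations.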
(In TR-FRET formats the signal depends on donor and acceptor labels being close together.)

For test [2], the target named is T1, Tyrosine-protein kinase ZAP-70 (Homo sapiens, UniProt P43403).
T1 sequence (P43403 whole entry): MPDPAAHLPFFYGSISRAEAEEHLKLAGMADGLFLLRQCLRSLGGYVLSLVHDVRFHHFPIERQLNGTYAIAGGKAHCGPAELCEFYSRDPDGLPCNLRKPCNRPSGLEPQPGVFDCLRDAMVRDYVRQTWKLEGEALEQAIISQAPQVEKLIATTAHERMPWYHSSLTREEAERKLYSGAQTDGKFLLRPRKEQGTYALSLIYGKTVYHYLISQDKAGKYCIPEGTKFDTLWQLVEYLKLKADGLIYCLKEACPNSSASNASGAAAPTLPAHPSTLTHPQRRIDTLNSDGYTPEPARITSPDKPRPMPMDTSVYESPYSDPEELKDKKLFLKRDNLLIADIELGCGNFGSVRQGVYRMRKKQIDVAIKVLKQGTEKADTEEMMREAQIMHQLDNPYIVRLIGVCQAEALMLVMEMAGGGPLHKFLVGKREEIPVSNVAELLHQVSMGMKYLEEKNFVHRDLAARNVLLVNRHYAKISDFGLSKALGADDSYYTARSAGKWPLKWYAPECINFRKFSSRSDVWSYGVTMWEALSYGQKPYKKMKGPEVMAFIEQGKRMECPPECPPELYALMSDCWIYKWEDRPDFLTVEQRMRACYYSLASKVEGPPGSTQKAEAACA
The test is described as follows: Inhibition of Zap70 by HTRF assay. A digest of the protocol: as §1

Test [3] has as its target Insulin-like growth factor 1 receptor (Homo sapiens, UniProt P08069). Kind of test: Inhibition of IGFR1 by HTRF assay. A digest of the protocol: as §1
Test [4] addresses Serine/threonine-protein kinase PLK1 (Homo sapiens, UniProt P53350). Kind of test: Inhibition of PLK1 by HTRF assay. A digest of the protocol: as §1
Test [5] addresses Mitogen-activated protein kinase 9 (Homo sapiens, UniProt P45984). Kind of test: Inhibition of JNK2 by HTRF assay. The procedure, abridged: as §1
For test [6], the target named is RAC-alpha serine/threonine-protein kinase (Homo sapiens, UniProt P31749). The test is described as follows: Inhibition of PKBalpha by HTRF assay. The procedure, abridged: as §1
Another test addresses Aurora kinase B (Homo sapiens, UniProt Q96GD4). The test is described as follows: Inhibition of Aurora B by HTRF assay. The procedure, abridged:
as §1

The target in test [7] is T2, Aurora kinase A/Targeting protein for Xklp2 (Homo sapiens, UniProt O14965).
T2 sequence (O14965 whole entry): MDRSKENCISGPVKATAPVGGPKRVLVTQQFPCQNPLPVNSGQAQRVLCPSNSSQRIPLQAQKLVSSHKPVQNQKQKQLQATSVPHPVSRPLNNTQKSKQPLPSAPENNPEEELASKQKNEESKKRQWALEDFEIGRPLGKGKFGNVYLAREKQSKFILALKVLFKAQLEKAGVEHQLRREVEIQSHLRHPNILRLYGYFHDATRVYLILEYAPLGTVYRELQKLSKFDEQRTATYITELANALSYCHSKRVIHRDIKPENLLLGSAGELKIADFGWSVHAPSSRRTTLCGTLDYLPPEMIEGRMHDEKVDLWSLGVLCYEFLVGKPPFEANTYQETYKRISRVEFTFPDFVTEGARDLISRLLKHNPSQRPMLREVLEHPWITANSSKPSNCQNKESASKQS
T2 sequence (Q9ULW0 whole entry): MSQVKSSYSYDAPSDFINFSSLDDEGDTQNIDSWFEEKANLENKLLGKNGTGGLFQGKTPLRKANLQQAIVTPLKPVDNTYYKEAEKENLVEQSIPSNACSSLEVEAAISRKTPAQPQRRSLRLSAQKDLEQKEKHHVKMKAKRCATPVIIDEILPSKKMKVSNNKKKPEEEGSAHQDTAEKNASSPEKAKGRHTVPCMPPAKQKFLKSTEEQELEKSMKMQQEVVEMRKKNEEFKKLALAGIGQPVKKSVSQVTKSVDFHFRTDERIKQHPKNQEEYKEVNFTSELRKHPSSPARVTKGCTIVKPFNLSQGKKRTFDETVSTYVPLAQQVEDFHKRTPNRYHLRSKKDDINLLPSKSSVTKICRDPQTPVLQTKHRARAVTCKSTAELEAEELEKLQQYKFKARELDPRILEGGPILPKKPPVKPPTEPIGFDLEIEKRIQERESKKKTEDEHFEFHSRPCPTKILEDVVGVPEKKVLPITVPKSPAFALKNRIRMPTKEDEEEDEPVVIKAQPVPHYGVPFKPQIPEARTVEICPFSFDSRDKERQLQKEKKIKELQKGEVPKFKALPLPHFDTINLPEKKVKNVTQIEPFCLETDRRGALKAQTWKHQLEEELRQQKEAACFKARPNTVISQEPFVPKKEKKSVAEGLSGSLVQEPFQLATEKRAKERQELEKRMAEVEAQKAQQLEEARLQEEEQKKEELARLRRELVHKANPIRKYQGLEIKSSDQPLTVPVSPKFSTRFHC
Kind of test: Inhibition of Aurora A/TPX2 (1-43) by HTRF assay. Type of test: protein-complex assay. The procedure, abridged: as §1

Test [8] deals with Ribosomal protein S6 kinase beta-1 (Homo sapiens, UniProt P23443). Kind of test: Inhibition of p70s6k by HTRF assay. The procedure, abridged: as §1
Sequence of Ribosomal protein S6 kinase beta-1 (P23443 whole entry): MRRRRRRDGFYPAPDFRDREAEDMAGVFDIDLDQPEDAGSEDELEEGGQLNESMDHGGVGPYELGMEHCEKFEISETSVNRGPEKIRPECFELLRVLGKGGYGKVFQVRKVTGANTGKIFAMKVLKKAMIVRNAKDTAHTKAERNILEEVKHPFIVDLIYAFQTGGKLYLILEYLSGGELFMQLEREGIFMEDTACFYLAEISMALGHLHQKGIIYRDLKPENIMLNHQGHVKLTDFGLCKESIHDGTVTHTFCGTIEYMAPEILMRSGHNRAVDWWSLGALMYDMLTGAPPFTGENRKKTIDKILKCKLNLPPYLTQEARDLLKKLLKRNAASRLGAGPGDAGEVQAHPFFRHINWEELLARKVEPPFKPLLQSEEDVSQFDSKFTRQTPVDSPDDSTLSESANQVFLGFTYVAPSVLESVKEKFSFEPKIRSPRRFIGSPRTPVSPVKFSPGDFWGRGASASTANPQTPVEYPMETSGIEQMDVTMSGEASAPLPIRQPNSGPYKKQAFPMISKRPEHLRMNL

Sequence of Insulin-like growth factor 1 receptor (P08069 31-736 limits assumed): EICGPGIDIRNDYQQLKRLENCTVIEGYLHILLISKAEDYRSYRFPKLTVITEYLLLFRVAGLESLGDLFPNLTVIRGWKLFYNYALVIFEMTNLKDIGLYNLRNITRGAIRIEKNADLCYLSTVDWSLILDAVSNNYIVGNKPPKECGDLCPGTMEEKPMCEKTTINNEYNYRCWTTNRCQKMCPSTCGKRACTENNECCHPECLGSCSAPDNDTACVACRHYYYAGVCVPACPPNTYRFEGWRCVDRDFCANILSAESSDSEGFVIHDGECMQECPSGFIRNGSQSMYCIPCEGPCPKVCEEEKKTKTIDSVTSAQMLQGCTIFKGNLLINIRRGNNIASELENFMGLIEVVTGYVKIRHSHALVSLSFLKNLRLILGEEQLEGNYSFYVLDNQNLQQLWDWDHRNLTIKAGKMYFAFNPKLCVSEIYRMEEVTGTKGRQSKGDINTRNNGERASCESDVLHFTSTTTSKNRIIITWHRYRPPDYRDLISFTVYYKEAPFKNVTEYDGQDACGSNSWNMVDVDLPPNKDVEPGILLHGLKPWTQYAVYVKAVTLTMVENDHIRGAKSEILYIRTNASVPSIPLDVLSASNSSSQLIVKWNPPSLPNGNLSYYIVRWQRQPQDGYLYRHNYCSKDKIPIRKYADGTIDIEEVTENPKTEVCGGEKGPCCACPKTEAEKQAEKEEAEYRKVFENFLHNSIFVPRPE
Sequence of Insulin-like growth factor 1 receptor (P08069 741-1367 limits assumed): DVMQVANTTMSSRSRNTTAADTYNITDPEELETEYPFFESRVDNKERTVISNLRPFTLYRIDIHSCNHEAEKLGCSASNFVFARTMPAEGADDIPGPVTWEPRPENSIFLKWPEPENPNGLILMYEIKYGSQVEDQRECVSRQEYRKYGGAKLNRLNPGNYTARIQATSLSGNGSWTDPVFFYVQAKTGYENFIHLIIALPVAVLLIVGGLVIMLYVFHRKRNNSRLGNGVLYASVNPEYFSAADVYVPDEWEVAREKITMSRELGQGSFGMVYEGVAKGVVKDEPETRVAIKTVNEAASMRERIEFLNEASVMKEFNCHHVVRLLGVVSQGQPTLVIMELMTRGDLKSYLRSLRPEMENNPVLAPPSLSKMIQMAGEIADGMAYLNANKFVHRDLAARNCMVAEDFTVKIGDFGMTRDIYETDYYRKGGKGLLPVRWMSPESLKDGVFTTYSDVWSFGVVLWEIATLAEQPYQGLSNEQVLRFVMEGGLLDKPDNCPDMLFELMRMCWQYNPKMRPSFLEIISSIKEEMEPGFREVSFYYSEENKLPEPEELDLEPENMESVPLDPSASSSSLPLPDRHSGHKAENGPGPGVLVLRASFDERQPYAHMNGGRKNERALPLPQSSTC
Sequence of RAC-alpha serine/threonine-protein kinase (P31749 whole entry): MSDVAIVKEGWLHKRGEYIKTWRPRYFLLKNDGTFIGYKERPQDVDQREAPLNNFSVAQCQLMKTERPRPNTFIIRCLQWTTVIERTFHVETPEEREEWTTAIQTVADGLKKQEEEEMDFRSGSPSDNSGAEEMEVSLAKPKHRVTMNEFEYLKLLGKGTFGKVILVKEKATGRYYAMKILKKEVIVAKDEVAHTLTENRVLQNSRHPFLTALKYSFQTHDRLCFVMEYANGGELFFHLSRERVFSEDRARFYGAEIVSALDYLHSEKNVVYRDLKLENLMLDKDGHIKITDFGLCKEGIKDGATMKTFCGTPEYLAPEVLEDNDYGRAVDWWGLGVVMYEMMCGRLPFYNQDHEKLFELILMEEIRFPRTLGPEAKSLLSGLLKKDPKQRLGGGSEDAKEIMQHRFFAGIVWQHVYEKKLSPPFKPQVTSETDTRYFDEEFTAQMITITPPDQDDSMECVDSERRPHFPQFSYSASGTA
Sequence of Mitogen-activated protein kinase 9 (P45984 whole entry): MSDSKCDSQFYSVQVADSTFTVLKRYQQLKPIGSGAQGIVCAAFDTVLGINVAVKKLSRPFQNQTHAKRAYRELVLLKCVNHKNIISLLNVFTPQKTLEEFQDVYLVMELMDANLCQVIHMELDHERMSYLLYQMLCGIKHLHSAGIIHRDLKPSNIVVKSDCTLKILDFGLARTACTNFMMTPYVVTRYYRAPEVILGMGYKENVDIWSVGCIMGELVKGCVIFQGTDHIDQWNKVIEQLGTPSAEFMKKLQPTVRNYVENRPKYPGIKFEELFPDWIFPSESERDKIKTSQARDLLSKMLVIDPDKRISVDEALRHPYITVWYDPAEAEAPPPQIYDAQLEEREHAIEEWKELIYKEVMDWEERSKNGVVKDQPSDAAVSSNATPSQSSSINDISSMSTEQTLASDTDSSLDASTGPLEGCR
Sequence of Aurora kinase B (Q96GD4 whole entry): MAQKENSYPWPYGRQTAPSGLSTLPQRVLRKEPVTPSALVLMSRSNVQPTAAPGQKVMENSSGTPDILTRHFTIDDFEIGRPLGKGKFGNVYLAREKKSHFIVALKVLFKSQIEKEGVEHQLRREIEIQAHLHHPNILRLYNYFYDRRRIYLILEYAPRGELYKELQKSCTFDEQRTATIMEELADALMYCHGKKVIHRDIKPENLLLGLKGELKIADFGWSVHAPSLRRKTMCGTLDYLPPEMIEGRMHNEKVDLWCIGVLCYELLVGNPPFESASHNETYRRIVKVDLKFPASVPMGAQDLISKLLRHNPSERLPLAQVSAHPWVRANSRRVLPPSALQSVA
Sequence of Serine/threonine-protein kinase PLK1 (P53350 whole entry): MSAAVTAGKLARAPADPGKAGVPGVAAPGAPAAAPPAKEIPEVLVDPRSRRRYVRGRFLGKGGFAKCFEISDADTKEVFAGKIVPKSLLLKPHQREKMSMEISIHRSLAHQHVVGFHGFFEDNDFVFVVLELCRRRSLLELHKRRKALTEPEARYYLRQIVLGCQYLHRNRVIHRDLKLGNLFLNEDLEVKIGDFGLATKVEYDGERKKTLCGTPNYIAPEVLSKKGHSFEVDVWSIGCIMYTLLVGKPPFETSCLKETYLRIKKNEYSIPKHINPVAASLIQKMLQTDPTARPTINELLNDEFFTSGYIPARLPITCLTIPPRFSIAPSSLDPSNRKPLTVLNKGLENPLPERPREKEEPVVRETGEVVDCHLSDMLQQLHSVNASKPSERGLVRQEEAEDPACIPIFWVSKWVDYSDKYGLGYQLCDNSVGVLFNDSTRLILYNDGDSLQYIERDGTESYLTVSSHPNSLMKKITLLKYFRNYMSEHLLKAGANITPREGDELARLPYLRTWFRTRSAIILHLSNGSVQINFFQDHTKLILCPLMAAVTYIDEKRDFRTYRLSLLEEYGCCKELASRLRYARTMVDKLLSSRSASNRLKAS
Sequence of Tyrosine-protein kinase JAK2 (O60674 whole entry): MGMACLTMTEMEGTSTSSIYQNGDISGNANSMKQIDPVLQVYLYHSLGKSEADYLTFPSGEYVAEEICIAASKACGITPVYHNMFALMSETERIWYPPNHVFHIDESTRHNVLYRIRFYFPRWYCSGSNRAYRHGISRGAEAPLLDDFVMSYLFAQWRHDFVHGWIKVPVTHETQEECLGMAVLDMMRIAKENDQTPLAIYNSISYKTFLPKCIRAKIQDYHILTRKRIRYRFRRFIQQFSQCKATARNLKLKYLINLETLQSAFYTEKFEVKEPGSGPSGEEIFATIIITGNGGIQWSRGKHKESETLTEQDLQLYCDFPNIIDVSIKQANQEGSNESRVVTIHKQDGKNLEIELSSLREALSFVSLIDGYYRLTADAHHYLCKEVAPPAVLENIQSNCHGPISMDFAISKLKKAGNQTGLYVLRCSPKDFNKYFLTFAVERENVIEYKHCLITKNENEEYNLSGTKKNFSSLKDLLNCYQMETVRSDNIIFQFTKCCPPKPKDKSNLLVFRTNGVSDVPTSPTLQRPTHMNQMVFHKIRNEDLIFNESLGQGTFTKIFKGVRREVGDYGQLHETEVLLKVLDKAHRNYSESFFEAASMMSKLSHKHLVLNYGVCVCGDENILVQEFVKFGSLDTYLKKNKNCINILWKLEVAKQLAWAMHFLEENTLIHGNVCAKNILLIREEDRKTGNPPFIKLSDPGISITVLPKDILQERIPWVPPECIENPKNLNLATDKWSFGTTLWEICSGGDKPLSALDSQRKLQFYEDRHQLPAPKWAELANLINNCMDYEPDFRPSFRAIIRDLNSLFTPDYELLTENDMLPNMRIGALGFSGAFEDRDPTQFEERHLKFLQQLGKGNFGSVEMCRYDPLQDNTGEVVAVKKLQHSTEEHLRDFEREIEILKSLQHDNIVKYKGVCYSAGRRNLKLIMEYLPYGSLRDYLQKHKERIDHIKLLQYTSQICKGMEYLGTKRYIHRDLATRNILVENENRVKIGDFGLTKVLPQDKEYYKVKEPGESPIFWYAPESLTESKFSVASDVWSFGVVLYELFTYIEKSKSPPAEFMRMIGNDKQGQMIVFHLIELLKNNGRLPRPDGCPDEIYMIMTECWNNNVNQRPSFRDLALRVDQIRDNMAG

A word on the IC50: it is the midpoint of a concentration-inhibition curve. The low end stands for greater potency in that assay, the high end for weaker potency in that assay. Turning to `CNc1nccc(-c2cccnc2Oc2ccc(NC(=O)c3cccc(C(F)(F)F)c3)cc2C)n1`, the half-inhibitory concentration (IC50) in test [1], in [2], in test [3], in [4], in [5] and in test [6] was > 8 µM each time. Moreover, the 50% inhibitory concentration (IC50) against Aurora kinase B was 0.066 µM; in test [7], 0.586 µM; in [8], > 8 µM.

Regarding `CNc1nccc(-c2cccnc2Oc2ccc(NC(=O)c3ccccc3Nc3ccccc3)cc2)n1`, the concentration for half-maximal inhibition (IC50) in [1], in test [2], in test [3], in [4], in test [5] and in test [6] was > 1 µM in each case. Further, the 50% inhibitory concentration (IC50) on Aurora kinase B was 0.009 µM; in test [7], 0.016 µM; in test [8] it was > 1 µM.

Turning to `CNc1nccc(-c2cccnc2Oc2ccc(Nc3nnc(-c4ccc(F)cc4)c4ccccc34)cc2)n1`, the IC50 in test [1], in test [2], in [3], in test [4], in [5] and in [6] was > 25 µM throughout. The IC50 is 0.015 µM on Aurora kinase B, 0.041 µM in test [7] and > 25 µM in test [8].

For the origin of these results see ChEMBL document CHEMBL1240487, “Discovery of a potent, selective, and orally bioavailable pyridinyl-pyrimidine phthalazine aurora kinase inhibitor” (J Med Chem, 2010).
